The source of these data is paper PMC8114186 (ChemMedChem, 2020).

In one assay the target is NDM-1 (Klebsiella pneumoniae, UniProt C7C422). The assay can be described thus: In vitro inhibition of NDM-1-catalyzed turnover of nitrocefin. The assay is classed as biochemical. In short, it runs like this: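 Purified NDM-1 enzyme, identity and purity confirmed by ESI-MS. Test compound serially diluted in 50 mM HEPES, pH 7.2, and preincubated with 1 nM NDM-1 for 10 min at rt. Nitrocefin (20 µM) then added; absorbance at 492 nm followed over 30 min at rt. Slopes normalized to each compound's maximum slope, plotted against log concentration; IC50 and confidence intervals from curve fit.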

The subject of assay [1] is E. coli UTI89 expressing NDM-1. The assay is classed as cell-based.
In assay [2] the test system is E. coli MG1655 expressing NDM-1. Type of assay: cell-based.
The mark [3] stands for this setting: E. coli MG1655, 100 μM compound.

Read-outs that look alike come from different tables or passages of the source. Marks after values point to notes of the source that are not given here.

Chain of NDM-1 (C7C422 29-270, looked up, species assumed): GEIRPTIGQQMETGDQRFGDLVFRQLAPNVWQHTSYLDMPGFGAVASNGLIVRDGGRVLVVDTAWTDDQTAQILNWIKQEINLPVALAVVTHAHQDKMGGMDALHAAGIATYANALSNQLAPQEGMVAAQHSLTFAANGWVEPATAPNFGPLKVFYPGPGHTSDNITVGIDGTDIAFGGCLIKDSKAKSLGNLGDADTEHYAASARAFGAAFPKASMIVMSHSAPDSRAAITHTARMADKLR

In general, IC50 refers to the concentration that gives 50% inhibition. Lower therefore signals greater potency in that assay. As to `O=C(O)c1cccc2oc(-c3ccc4ccccc4c3O)nc12` [Compound 5, 2-(1-hydroxynaphthalen-2-yl)benzoxazole-4-carboxylic acid], the concentration for half-maximal inhibition (IC50) on NDM-1 was determined as 0.74 µM. Besides, the “Decrease of the MIC of meropenem” value in assay [1] (E. coli UTI89, 100 μM compound) is recorded as “at least 16 fold”; in assay [2] (setting [3]), “at least 16 fold”.

For the compound `O=C(O)c1cccc2oc(-c3cc4ccccc4cc3O)nc12` [Compound 6, 2-(3-hydroxynaphthalen-2-yl)benzoxazole-4-carboxylic acid], at NDM-1, inhibition was half-maximal at 9.8 µM (IC50).

Compound `O=C(O)c1cccc2oc(-c3c(O)ccc4ccccc34)nc12` [Compound 7, 2-(2-hydroxynaphthalen-1-yl)benzoxazole-4-carboxylic acid] yielded an IC50 against NDM-1 of 8.5 µM. Moreover, the “Restoration of meropenem susceptibility” value in assay [1] (E. coli UTI89, 100 μM compound) is “failed to restore meropenem susceptibility”; in assay [2] (setting [3]), “failed to restore meropenem susceptibility”. Moreover, the “Meropenem MIC” value in assay [1] (E. coli UTI89, meropenem + 100 μM compound) amounted to 64 µg/mL; in assay [2] (E. coli MG1655, meropenem + 100 μM compound), 64 µg/mL.

For `O=C(O)c1cccc2oc(-c3ccc4ccc(OCc5ccccc5)cc4c3O)nc12` [Compound 8, 2-(7-benzyloxy-1-hydroxynaphthalen-2-yl)benzoxazole-4-carboxylic acid], the IC50 at NDM-1 was determined as 2.3 µM. Besides, the “Decrease of the MIC of meropenem” value in assay [1] (E. coli UTI89, 100 μM compound) is “at least 16 fold”; in assay [2] (setting [3]) it was “at least 16 fold”.

Consider `O=C(O)c1cccc2oc(-c3ccc4cc(OCc5ccccc5)ccc4c3O)nc12` [Compound 9, 2-(6-benzyloxy-1-hydroxynaphthalen-2-yl)benzoxazole-4-carboxylic acid], for which the “Reduction of the MIC of meropenem” value in assay [1] (E. coli UTI89, 25 μM compound) is given as “at least 4 fold”; in assay [2] (E. coli MG1655, 25 μM compound) it was “at least 4 fold”. Also, the “Decrease of the MIC of meropenem” value in assay [1] (E. coli UTI89, 100 μM compound) is on record as “at least 16 fold”; in assay [2] (setting [3]), “at least 16 fold”. The “Antibacterial activity of compound on its own” value is “did not show any antibacterial activity” in assay [1] (E. coli UTI89, 200 μM, no meropenem) and “did not show any antibacterial activity” in assay [2] (E. coli MG1655, 200 μM, no meropenem). Besides, the “Meropenem MIC” value is 4–8^[a] μg/mL in assay [1] (E. coli UTI89, meropenem + 25 μM compound); not above 0.5 µg/mL in assay [1] (E. coli UTI89, meropenem + 50 μM compound); not above 0.5 µg/mL in assay [1] (E. coli UTI89, meropenem + 200 μM compound); 16 µg/mL in assay [2] (E. coli MG1655, meropenem + 25 μM compound); 1–4^[a] μg/mL in assay [2] (E. coli MG1655, meropenem + 50 μM compound); not above 0.5 µg/mL in assay [2] (E. coli MG1655, meropenem + 200 μM compound).

Turning to `O=C(O)c1cccc2oc(-c3ccc4c(OCc5ccccc5)cccc4c3O)nc12` [Compound 10, 2-(5-benzyloxy-1-hydroxynaphthalen-2-yl)benzoxazole-4-carboxylic acid], at NDM-1, the IC50 is more than 40 µM and the “Inhibitory activity against NDM-1 (in words)” value is “lack of inhibitory activity”.

In general, MIC refers to the lowest concentration that inhibits growth of the organism. As for `C[C@@H](O)[C@H]1C(=O)N2C(C(=O)O)=C(S[C@@H]3CN[C@H](C(=O)N(C)C)C3)[C@H](C)[C@H]12` [Meropenem, reference compound], the “Meropenem MIC” value was more than 64 µg/mL in assay [1] (E. coli UTI89, meropenem alone) and 64 µg/mL in assay [2] (E. coli MG1655, meropenem alone). Besides, the MIC in assay [1] (Escherichia coli, read-out: Meropenem MIC, E. coli UTI89, meropenem alone) was not below 64 µg/mL.
